From ChEMBL document CHEMBL4196198, “Terpenoids from Euphorbia pedroi as Multidrug-Resistance Reversers” (J Nat Prod, 2018)

Assays:
[1] = biological target: T1, ATP-dependent translocase ABCB1 (Homo sapiens, UniProt P08183); assay: Modulation of human ABCB1 expressed in mouse L5178Y cells assessed as fluorescence activity ratio at 20 uM pretreated for 10 mins followed by rhodamine 123 addition and measured after 20 mins by flow cytometry (reference value: 1.01); format: cell-based
[2] = biological target: T1, ATP-dependent translocase ABCB1; assay: Modulation of human ABCB1 expressed in mouse L5178Y cells assessed as fluorescence activity ratio at 2 uM pretreated for 10 mins followed by rhodamine 123 addition and measured after 20 mins by flow cytometry (reference value: 1.01); format: cell-based
L5178Y [3] = assay: Antiproliferative activity against mouse L5178Y cells after 72 hrs by MTT assay; format: cell-based
Method in brief: (§1)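 L5178Y-PAR and ABCB1-transfected L5178Y-MDR cells seeded at 6 × 10^3 per well. Compounds tested in 2-fold serial dilutions for 72 h. MTT in PBS was added for 4 h, then SDS (10% in 0.01 M HCl) overnight at 37 °C. OD read at 550 nm (reference 630 nm), in quadruplicate. IC50 fitted from dose–inhibition curves; mean ± SD.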

[4] = biological target: T1, ATP-dependent translocase ABCB1; assay: Modulation of human ABCB1 expressed in mouse L5178Y cells assessed as potentiation of doxorubicin-induced cytotoxicity by measuring combination index at ED50 measured after 48 hrs by MTT assay; format: cell-based
Method in brief: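 Checkerboard in L5178Y-MDR cells: doxorubicin diluted 14.7–0.1 μM along one axis, modulator diluted from 2-fold its IC50 along the other, at fixed ratios. Cells at 2 × 10^5/mL, 48 h, MTT read-out. Dose–response curves fitted by Chou median-effect equation, keeping only r > 0.90. CI at 50% inhibition given as mean ± SD of three CI values from different drug ratios.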

L5178Y [5] = assay: Antiproliferative activity against mouse L5178Y cells harboring human ABCB1 after 72 hrs by MTT assay; format: ADME, cell-based; method in brief: as §1
[6] = biological target: T1, ATP-dependent translocase ABCB1; assay: Modulation of ABCB1 (unknown origin) expressed in human COLO320 cells co-expressing LRP assessed as fluorescence activity ratio at 2 uM pretreated for 10 mins followed by rhodamine 123 addition and measured after 20 mins by flow cytometry (reference value: 0.79); format: cell-based
NIH3T3 = assay: Cytotoxicity against mouse NIH/3T3 cells after 24 hrs by MTT assay; format: cell-based; conditions: NIH3T3, 24 h
Method in brief: (§2)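 Cells seeded at 1 × 10^4 per well, with adherent lines detached by trypsin-EDTA and allowed 4 h attachment at 37 °C, 5% CO2. Compounds in 2-fold serial dilutions for 24 h. MTT for 4 h, SDS/HCl solubilization overnight, OD 550 nm (ref 630 nm) in quadruplicate. Percent growth inhibition calculated vs cell and medium controls; IC50 from fitted curves.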

[7] = biological target: T1, ATP-dependent translocase ABCB1; assay: Modulation of ABCB1 (unknown origin) expressed in human COLO320 cells co-expressing LRP assessed as fluorescence activity ratio at 20 uM pretreated for 10 mins followed by rhodamine 123 addition and measured after 20 mins by flow cytometry (reference value: 0.79); format: cell-based
COLO 205 = assay: Cytotoxicity against human COLO205 cells after 24 hrs by MTT assay; format: cell-based; conditions: COLO 205, 24 h; method in brief: as §2
MRC5 = assay: Cytotoxicity against human MRC5 cells after 24 hrs by MTT assay; format: cell-based; conditions: MRC5, 24 h; method in brief: as §2
COLO 320 = assay: Cytotoxicity against human COLO320 cells after 24 hrs by MTT assay; format: cell-based; conditions: COLO 320, 24 h; method in brief: as §2
[8] = biological target: T1, ATP-dependent translocase ABCB1; assay: Modulation of human ABCB1 expressed in mouse L5178Y cells assessed as fluorescence activity ratio at 0.2 uM pretreated for 10 mins followed by rhodamine 123 addition and measured after 20 mins by flow cytometry (reference value: 1.01); format: cell-based
[9] = biological target: T1, ATP-dependent translocase ABCB1; assay: Modulation of ABCB1 (unknown origin) expressed in human COLO320 cells co-expressing LRP assessed as fluorescence activity ratio at 0.2 uM pretreated for 10 mins followed by rhodamine 123 addition and measured after 20 mins by flow cytometry (reference value: 0.79); format: cell-based

T1 sequence (P08183 whole entry): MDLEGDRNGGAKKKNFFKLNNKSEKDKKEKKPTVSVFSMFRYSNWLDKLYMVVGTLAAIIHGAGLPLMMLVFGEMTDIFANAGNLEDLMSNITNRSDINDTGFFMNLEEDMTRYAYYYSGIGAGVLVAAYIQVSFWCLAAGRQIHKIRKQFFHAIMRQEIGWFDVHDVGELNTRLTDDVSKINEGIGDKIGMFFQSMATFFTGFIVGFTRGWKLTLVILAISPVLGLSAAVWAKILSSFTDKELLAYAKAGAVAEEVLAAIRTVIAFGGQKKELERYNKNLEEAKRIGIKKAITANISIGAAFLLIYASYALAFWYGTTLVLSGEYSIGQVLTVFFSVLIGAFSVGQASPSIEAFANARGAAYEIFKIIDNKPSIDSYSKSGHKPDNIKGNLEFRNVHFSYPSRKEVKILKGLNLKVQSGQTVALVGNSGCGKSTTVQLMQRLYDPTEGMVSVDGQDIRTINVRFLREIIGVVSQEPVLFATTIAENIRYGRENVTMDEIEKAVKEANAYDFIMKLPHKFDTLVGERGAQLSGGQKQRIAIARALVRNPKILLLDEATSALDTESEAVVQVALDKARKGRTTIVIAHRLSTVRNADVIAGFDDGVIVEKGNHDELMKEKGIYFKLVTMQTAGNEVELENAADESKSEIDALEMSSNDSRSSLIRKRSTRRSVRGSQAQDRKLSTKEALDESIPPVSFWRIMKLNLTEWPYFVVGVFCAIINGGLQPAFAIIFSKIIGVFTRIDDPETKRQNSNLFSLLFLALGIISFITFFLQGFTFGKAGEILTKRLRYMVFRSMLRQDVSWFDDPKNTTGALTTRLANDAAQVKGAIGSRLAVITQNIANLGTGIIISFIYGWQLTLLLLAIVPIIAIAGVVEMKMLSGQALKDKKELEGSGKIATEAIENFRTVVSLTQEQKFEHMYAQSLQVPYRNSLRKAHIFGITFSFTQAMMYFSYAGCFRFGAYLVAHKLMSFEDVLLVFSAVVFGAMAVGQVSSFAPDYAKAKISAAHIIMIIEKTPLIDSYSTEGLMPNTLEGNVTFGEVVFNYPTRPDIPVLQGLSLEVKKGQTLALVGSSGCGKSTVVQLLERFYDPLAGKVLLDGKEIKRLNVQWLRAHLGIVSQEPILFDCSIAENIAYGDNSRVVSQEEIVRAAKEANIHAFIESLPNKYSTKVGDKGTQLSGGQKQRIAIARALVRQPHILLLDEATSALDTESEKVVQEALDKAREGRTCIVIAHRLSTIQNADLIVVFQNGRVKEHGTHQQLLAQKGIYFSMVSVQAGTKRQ

SMILES | Ratio [1] | Ratio [2] | IC50 (L5178Y [3]) | CI [4] | IC50 (L5178Y [5]) | Ratio [6] | IC50 (NIH3T3) | Ratio [7] | IC50 (COLO 205) | IC50 (MRC5) | IC50 (COLO 320) | Ratio [8] | Ratio [9]
CC(=O)O/N=C1\CC[C@@]2(C)[C@@H]3C[C@H]4OC(=O)C(C)=C4C=C3CC[C@@H]2C1(C)C | 38.64 | 3.02 | > 10 µM | 0.501 | > 10 µM | – | – | – | – | – | – | – | –
CC[C@H](CC[C@@H](C)[C@H]1CC[C@H]2[C@@H]3CCC4=CC(=O)CC[C@]4(C)[C@H]3CC[C@]12C)C(C)C | 22.56 | 2.51 | > 10 µM | – | > 10 µM | 0.97 | > 10 µM | 1.34 | > 10 µM | > 10 µM | > 10 µM | – | –
CC1=C2C=C3CC[C@@H]4C(C)(C)[C@@H](O)CC[C@@]4(C)[C@@H]3C[C@H]2OC1=O [HELIOSCOPINOLIDE B] | 8.18 | 1.7 | > 10 µM | 0.652 | > 10 µM | 1.73 | > 10 µM | 6.78 | > 10 µM | > 10 µM | > 10 µM | – | –
C[C@H](C/C=C/C(C)(C)O)[C@H]1CC[C@@]2(C)[C@@H]3CC[C@H]4C(C)(C)[C@@H](O)CC[C@@]45C[C@@]35CC[C@]12C | 67.05 | 10.68 | > 10 µM | – | > 10 µM | 1.26 | > 10 µM | 3.45 | > 10 µM | > 10 µM | > 10 µM | – | –
C=C(CC[C@@H](C)[C@H]1CC[C@@]2(C)C(=O)[C@@]3(CC[C@]12C)[C@@H](O)C[C@H]1[C@H](C)[C@@H](O)CC[C@@]13C)C(C)C | 96.02 | 54.38 | > 10 µM | 0.872 | > 10 µM | 2.27 | > 10 µM | 8 | > 10 µM | > 10 µM | > 10 µM | 43.75 | 1.68
CC1=C2C=C3CC[C@@H]4C(C)(C)/C(=N/O)CC[C@@]4(C)[C@@H]3C[C@H]2OC1=O | 4.88 | 0.96 | > 10 µM | 0.477 | > 10 µM | – | – | – | – | – | – | – | –
CC1=C2C=C3CC[C@@H]4C(C)(C)C(=O)CC[C@@]4(C)[C@@H]3C[C@H]2OC1=O [HELIOSCOPINOLIDE E] | 10.23 | 1.84 | > 10 µM | 0.367 | > 10 µM | 0.44 | > 10 µM | 0.98 | > 10 µM | > 10 µM | > 10 µM | – | –
CCCC(=O)O/N=C1\CC[C@@]2(C)[C@@H]3C[C@H]4OC(=O)C(C)=C4C=C3CC[C@@H]2C1(C)C | 10.38 | 1.36 | > 10 µM | 0.387 | > 10 µM | – | – | – | – | – | – | – | –
C=C(CC[C@@H](C)[C@H]1CC[C@@]2(C)C3=C(C(=O)C[C@]12C)[C@@]1(C)CC[C@H](O)[C@@H](C)[C@@H]1CC3=O)C(C)C | 30.68 | 6.14 | > 10 µM | – | > 10 µM | 1.09 | > 10 µM | 1.84 | > 10 µM | > 10 µM | > 10 µM | – | –
C=C(C)[C@H](O)CC[C@@H](C)[C@H]1CC[C@@]2(C)[C@@H]3CC[C@H]4C(C)(C)[C@@H](O)CC[C@@]45C[C@@]35CC[C@]12C | 43.58 | 5.91 | > 10 µM | – | > 10 µM | 0.77 | > 10 µM | 5.91 | > 10 µM | > 10 µM | > 10 µM | – | –
CC1=C2C=C3CC[C@@H]4C(C)(C)/C(=N/OC(=O)c5ccco5)CC[C@@]4(C)[C@@H]3C[C@H]2OC1=O | 40.69 | 2.1 | > 10 µM | 0.454 | > 10 µM | – | – | – | – | – | – | – | –
CC1(C)CC[C@]2(C(=O)O)CC[C@]3(C)C(=CC[C@@H]4[C@@]5(C)CC[C@H](O)C(C)(C)[C@@H]5CC[C@]43C)[C@@H]2C1 [OLEANOLIC_ACID] | 1.7 | 1.06 | > 10 µM | – | > 10 µM | 2.1 | > 10 µM | 4.71 | > 10 µM | > 10 µM | > 10 µM | – | –
CC1=C2C=C3CC[C@@H]4C(C)(C)/C(=N/OC(=O)c5cccs5)CC[C@@]4(C)[C@@H]3C[C@H]2OC1=O | 7.09 | 1.09 | > 10 µM | 0.324 | > 10 µM | – | – | – | – | – | – | – | –
CC1=C2C=C3CC[C@@H]4C(C)(C)/C(=N/OC(=O)c5ccccc5)CC[C@@]4(C)[C@@H]3C[C@H]2OC1=O | 56.37 | 5.78 | > 10 µM | 0.152 | > 10 µM | – | – | – | – | – | – | – | –
